In brackets after ≈: the same amount, converted by molar mass.
What was measured:
Escherichia coli [1] = test: Antibacterial activity against Escherichia coli BL21 (DE3) assessed as prevention of visible growth incubated for 20 hrs by two-fold serial microbroth dilution method; type: functional
Method in brief: (§1)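 Broth microdilution in LB with 5% DMSO. Overnight cultures (LB, 37 °C, 200 rpm) were diluted 1:100 and added to a twofold compound dilution series in DMSO, giving 5·10^6 cfu·mL⁻¹ and final compound 64 to 0.25 µg·mL⁻¹. Plates were incubated 20 h at 37 °C. MIC was taken as the lowest concentration with no visible growth. At least three runs on separate days.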

Escherichia coli [2] = test: Antibacterial activity against Escherichia coli BL21 (DE3) assessed as zone of growth inhibition at 10 mmol incubated for overnight by disc diffusion method; type: functional; settings: dose 10 mM; time 12 hrs
Method in brief: (§2)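 Overnight LB cultures (37 °C, 200 rpm), 150 µL spread on LB agar. 15 µL of compound (10 mM stock in DMSO) was applied to 6 mm filter paper disks, with DMSO as negative and CHIR-090 as positive control. Plates were incubated overnight at 37 °C and the diameter of the growth-inhibition zone was measured. At least three runs on separate days.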

[3] = Inhibition of LpxC C63A mutant in Escherichia coli […] preincubated for 30 mins followed by incubation for 10 mins by spectrophotometric analysis
Escherichia coli [4] = test: Antibacterial activity against Escherichia coli D22 incubated assessed as prevention of visible growth for 20 hrs by two-fold serial microbroth dilution method; type: functional; method in brief: as §1
Escherichia coli [5] = test: Antibacterial activity against Escherichia coli D22 assessed as zone of growth inhibition at 10 mmol incubated for overnight by disc diffusion method; type: functional; settings: dose 10 mM; time 12 hrs; method in brief: as §2

| SMILES | MIC (Escherichia coli [1]) | inhibition zone (IZ) (Escherichia coli [2]) | IC50 [3] | MIC (Escherichia coli [4]) | inhibition zone (IZ) (Escherichia coli [5]) |
| --- | --- | --- | --- | --- | --- |
| O=C(CO[C@H](Cn1ccnn1)c1ccc(OCc2ccccc2)cc1)NO | > 64 µg/mL | <6 mm | > 200 µM | > 64 µg/mL | 15 mm |
| O=C(CO[C@H](Cn1nncc1CO)c1ccc(C#Cc2ccccc2)cc1)NO | > 64 µg/mL | 10.3 mm | 23.4 µM | 1 µg/mL (≈ 2.55 µM) | 29.5 mm |
| O=C(CO[C@@H](CO)c1ccc(C#Cc2ccccc2)cc1)NO | > 64 µg/mL | <6 mm | > 200 µM | 32 µg/mL (≈ 103 µM) | 13 mm |
| O=C(CO[C@H](CO)c1ccc(C#Cc2ccccc2)cc1)NO | 64 µg/mL (≈ 206 µM) | 9.5 mm | 86.2 µM | 1 µg/mL (≈ 3.21 µM) | 20.5 mm |
| O=C(CO[C@@H](Cn1ccnn1)c1ccc(C#Cc2ccccc2)cc1)NO | > 64 µg/mL | <6 mm | > 200 µM | ≥ 32 µg/mL | 11 mm |
| C[C@@H](O)[C@H](NC(=O)c1ccc(C#Cc2ccc(CN3CCOCC3)cc2)cc1)C(=O)NO | 0.25 µg/mL (≈ 0.571 µM) | 31.7 mm | 0.076 µM | 0.031 µg/mL (≈ 0.0709 µM) | 37.5 mm |
| O=C(CO[C@H](Cn1ccnn1)c1ccc(C#Cc2ccccc2)cc1)NO | > 64 µg/mL | <6 mm | 36 µM | 1 µg/mL (≈ 2.76 µM) | 21 mm |
| O=C(CO[C@H](Cn1cc(-c2ccccc2)nn1)c1ccc(OCc2ccccc2)cc1)NO | > 64 µg/mL | <6 mm | > 200 µM | 32 µg/mL (≈ 72 µM) | 10 mm |
| O=C(CO[C@H](Cn1cc(CO)nn1)c1ccc(C#Cc2ccccc2)cc1)NO | > 64 µg/mL | <6 mm | 8.5 µM | 4 µg/mL (≈ 10.2 µM) | 20.7 mm |
| O=C(CO[C@@H](Cn1cc(-c2ccccc2)nn1)c1ccc(C#Cc2ccccc2)cc1)NO | > 64 µg/mL | <6 mm | > 200 µM | 32 µg/mL (≈ 73 µM) | 8.7 mm |
| O=C(CO[C@H](Cn1nncc1-c1ccccc1)c1ccc(C#Cc2ccccc2)cc1)NO | > 64 µg/mL | <6 mm | > 20 µM | 8 µg/mL (≈ 18.2 µM) | 10.7 mm |
| O=C(CO[C@H](Cn1cc(-c2ccccc2)nn1)c1ccc(C#Cc2ccccc2)cc1)NO | > 64 µg/mL | <6 mm | 10.4 µM | 0.25 µg/mL (≈ 0.57 µM) | 12.3 mm |

Source: ChEMBL document CHEMBL4725237, “Synthesis and biological evaluation of triazolyl-substituted benzyloxyacetohydroxamic acids as LpxC inhibitors” (Bioorg Med Chem, 2020)
